According to ChEMBL document CHEMBL2150888, “Conformationally constrained peptides from CD2 to modulate protein-protein interactions between CD2 and CD58” (J Med Chem, 2011):
*1 amine or outer side, *2 acyl side, *3 side chain or, on linkers, in order; H or OH if unused. Where a SMILES comes first, the peptide text is derived from it. [ ]: non-standard residue; d: D form. X1 = O=C(CCc1cccc2c1oc1c(CCN[*:1])cccc12)[*:2]

Legend:
T-cell = assay: Inhibition of T-cell response to type 2 collagen in type 2 collagen primed T cells derived from transgenic mouse expressing functional HLA-DQ8 by [3H]thymidine incorporation assay; assay type: cell-based
Method in brief: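 Lymph node cells (draining popliteal, caudal, lumbar) taken 10 days after intradermal tail-base immunization of HLA-DQ8 transgenic mice with 200 µg native chick CII in CFA (1:1). 1 × 10^6 LNC challenged in vitro with CII at 50 µg/mL, with peptide at four concentrations (10–.01 µM); 3H-thymidine (1 µCi/well) pulse for last 18 h; Δcpm = test minus medium control; mean ±S.D., N = 4.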

[1] = Toxicity in human Jurkat cells assessed as cell viability incubated for 2 hrs by CellTiter-Glo assay; assay type: cell-based; settings: read-out: Activity
Method in brief: (§1)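 Jurkat suspensions treated in tubes with peptide (diluted in serum-free medium from DMSO stock) for 2 h, washed by centrifugation, then CellTiter-Glo luminescence read on a microplate. Blank-subtracted, with SDS and 1% DMSO controls. Viability relative to cells without peptide; triplicates in two independent runs.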

[2] = Toxicity in human Caco2 cells assessed as cell viability incubated for 2 hrs by CellTiter-Glo assay; assay type: cell-based; settings: Caco-2 cells, read-out: Activity
Method in brief: (§2)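 Caco-2 cells exposed to peptide (200–0.1 µM, diluted in serum-free medium from DMSO stock) for 2 and 3 h, washed with PBS, then CellTiter-Glo luminescence read. Blank-subtracted, with 0.1% SDS and 1% DMSO controls. Viability relative to cells without peptide; triplicates in two independent runs.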

[3] = target: T1, Lymphocyte function-associated antigen 3/T-cell surface antigen CD2 (Homo sapiens) (UniProt P06729+P19256); assay: (§3) Inhibition of CD2-CD58 protein-protein interaction assessed as inhibition of cell adhesion between CD58 expressing human Caco2 cells and CD2 expressing human Jurkat cells by BCECF-AM fluorescent dye based fluorimetric assay; set-up: concentration or dose not given beside the values; settings: concentration not given here
[4] = Toxicity in human Jurkat cells assessed as cell viability at 200 yuM incubated for 2 hrs by CellTiter-Glo assay; assay type: cell-based; settings: read-out: Activity; method in brief: as §1
[5] = target: T2, Lymphocyte function-associated antigen 3/T-cell surface antigen CD2 (Homo sapiens, UniProt P06729+P19256); assay: as §3
T2 sequence (P06729 whole entry): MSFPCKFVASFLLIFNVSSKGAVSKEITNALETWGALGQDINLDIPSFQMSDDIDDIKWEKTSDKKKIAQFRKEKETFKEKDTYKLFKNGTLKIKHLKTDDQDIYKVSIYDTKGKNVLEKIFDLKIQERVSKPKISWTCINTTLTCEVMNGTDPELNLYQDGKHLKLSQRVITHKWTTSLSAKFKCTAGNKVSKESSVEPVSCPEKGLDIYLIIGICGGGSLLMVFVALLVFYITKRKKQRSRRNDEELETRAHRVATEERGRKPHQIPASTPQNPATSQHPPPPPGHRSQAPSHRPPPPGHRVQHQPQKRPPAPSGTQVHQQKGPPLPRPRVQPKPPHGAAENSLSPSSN
T2 sequence (P19256 whole entry): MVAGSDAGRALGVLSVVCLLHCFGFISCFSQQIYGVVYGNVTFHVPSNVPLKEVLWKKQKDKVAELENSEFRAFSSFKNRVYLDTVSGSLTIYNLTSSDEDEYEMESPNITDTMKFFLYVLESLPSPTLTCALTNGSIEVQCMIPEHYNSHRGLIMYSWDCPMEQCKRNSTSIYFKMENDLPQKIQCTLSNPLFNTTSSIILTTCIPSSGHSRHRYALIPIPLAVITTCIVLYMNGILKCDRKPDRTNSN

[6] = target: T1, Lymphocyte function-associated antigen 3/T-cell surface antigen CD2 (Homo sapiens); assay: Inhibition of CD2-CD58 protein-protein interaction assessed as inhibition of cell adhesion between CD58 expressing human Caco2 cells and CD2 expressing human Jurkat cells at =< 1 uM by BCECF-AM fluorescent dye based fluorimetric assay
[7] = Toxicity in human Caco2 cells assessed as cell viability at 200 uM incubated for 2 hrs by CellTiter-Glo assay; assay type: cell-based; settings: Caco-2 cells, read-out: Activity; method in brief: as §2

## CC[C@H](C)[C@@H]1NC(=O)[C@H](CC(=O)O)NC(=O)[C@H](CC(=O)O)NC(=O)[C@@H]2CCCN2C(=O)[C@H]2CCCN2C(=O)[C@H](CC(=O)O)NC(=O)[C@H](Cc2ccc(O)cc2)NC(=O)[C@H]([C@@H](C)CC)NC(=O)[C@H](CO)NC(=O)[C@H](CCCCN)NC1=O
T-cell
  inhibition: Dose-dependent effect
[1]
  viability at 2 h: > 95%
[2]
  viability at 2 h: > 95%

## CC[C@H](C)[C@@H]1NC(=O)[C@H](CCCCN)NC(=O)[C@H](CC(=O)O)NC(=O)[C@H](CC(=O)O)NC(=O)[C@@H]2CCCN2C(=O)[C@H]2CCCN2C(=O)[C@H](CC(=O)O)NC(=O)[C@H](Cc2ccc(O)cc2)NC1=O
[3]
  inhibition: < 20%

## CC[C@H](C)[C@@H]1NC(=O)[C@H](CC(=O)O)NC(=O)[C@H](CC(=O)O)NC(=O)CCc2cccc3c2Oc2c(cccc2-3)CCNC(=O)[C@H](CC(=O)O)NC(=O)[C@H](Cc2ccc(O)cc2)NC(=O)[C@H]([C@@H](C)CC)NC(=O)[C@H](CO)NC(=O)[C@H](CCCCN)NC1=O (cyclo(DDIKSIYD[X1]))
[3]
  inhibition: < 20%

## CC[C@H](C)[C@@H]1NC(=O)[C@H](CCCCN)NC(=O)[C@H](CC(=O)O)NC(=O)[C@H](CC(=O)O)NC(=O)CCc2cccc3c2Oc2c(cccc2-3)CCNC(=O)[C@H](CC(=O)O)NC(=O)[C@H](Cc2ccc(O)cc2)NC1=O (cyclo(DDKIYD[X1]))
[3]
  inhibition: < 20%

## CC[C@H](C)[C@@H]1NC(=O)[C@H](Cc2ccc(O)cc2)NC(=O)[C@H](CC(=O)O)NC(=O)CCc2cccc3c2Oc2c(cccc2-3)CCNC(=O)[C@H](CC(=O)O)NC(=O)[C@H](CC(=O)O)NC(=O)[C@H](CCCCN)NC1=O (cyclo(DD[X1]DYIK))
[4]
  viability at 2 h, 200 µM: 90%
[5]
  IC50: 11.1 nM
[6]
  inhibition: 80%
[1]
  viability at 2 h: > 95%
[2]
  viability at 2 h: > 95%
[7]
  viability at 2 h, 200 µM: 90%

## CC[C@H](C)[C@@H]1NC(=O)[C@H](Cc2ccc(O)cc2)NC(=O)[C@H](CC(=O)O)NC(=O)CCc2cccc3c2Oc2c(cccc2-3)CCNC(=O)[C@H](CC(=O)O)NC(=O)[C@H](CC(=O)O)NC(=O)[C@H]([C@@H](C)CC)NC(=O)[C@H](CCCCN)NC(=O)[C@H](CO)NC1=O (cyclo(DD[X1]DYISKI))
[3]
  inhibition: < 20%

## H-KGKTDAISVKAI-NH2
[3]
  inhibition: 18%
